This passage reports IC50 and Ratio results from ChEMBL document CHEMBL1126709, “Structure-activity relationship studies at the benzodiazepine receptor (BZR): a comparison of the substitutent effects of pyrazoloquinolinone analogs” (J Med Chem, 1993).

Assay [1] deals with GABA-A receptor; anion channel. Kind of assay: Specific binding of [3H]Ro-151788 to GABA-A Benzodiazepine receptor in rat cortex. Summed up: (§1)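 Rat brain (Sprague-Dawley) cortex homogenized in 50 mM Tris-citrate pH 7.4, centrifuged at 20000g, washed five times and stored at -80 °C. About 0.12 mg protein was incubated with [3H]Ro15-1788 (1 nM final) for 1 h at 0–4 °C. Nonspecific binding was defined with 10 μM Ro14-7437. Bound label was separated by filtration and counted by scintillation. IC50 was taken from 10-concentration curves run in triplicate.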

The target of assay [2] is GABA-A receptor; anion channel (Rattus norvegicus) (UniProt O09028+P15431+P18506+P18508+P19969+P20236+P23574+P23576+P28471+P28473+P30191+P62813+P63079+P63138+Q91ZM7+Q9ES14). Kind of assay: Relative binding to GABA-A receptor in the presence and absence of GABA. The assay is classed as protein-complex assay. A digest of the protocol:
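GABA shift ratio is IC50 without GABA divided by IC50 with GABA. Both were measured as [3H]Ro15-1788 (1 nM) displacement in washed rat cortical membranes, 1 h at 0–4 °C, with filtration and scintillation counting. The GABA arm also contained NaCl (400 mM) and GABA (200 mM, as printed). Curves used 10 concentrations in triplicate.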

The target of assay [3] is GABA-A receptor; anion channel. Kind of assay: Partial agonistic activity against specific binding of [3H]-Ro-15-1788 to GABA-A Benzodiazepine receptor in rat cortex. A digest of the protocol: as §1

As for `O=c1c2cnc3ccc(Cl)cc3c2[nH]n1-c1ccc(Cl)cc1`, the half-inhibitory concentration (IC50) in assay [1] was found to be 4 nM. In addition, in assay [2], the Ratio came to 1.47.
Take `O=C1C2C=Nc3ccccc3C2=NN1c1ccc(Cl)cc1` (stereo not drawn) [CGS-9896]: the concentration for half-maximal inhibition (IC50) in assay [3] amounted to 0.56 nM. In addition, the Ratio in assay [2] worked out at 1.07.
On to `COc1ccc2ncc3c(=O)n(-c4ccccc4)[nH]c3c2c1`, for which the IC50 in assay [1] was found to be 0.38 nM. For the same compound, the Ratio in assay [2] amounted to 0.91.
As to `COc1cccc(-n2[nH]c3c(cnc4ccccc43)c2=O)c1`, the IC50 in assay [1] amounted to 0.58 nM. In addition, the Ratio in assay [2] worked out at 1.1.
Consider `COc1ccc(-n2nc3c4ccccc4[nH]cc-3c2=O)cc1`, for which, in assay [3], the half-inhibitory concentration (IC50) turned out to be 0.38 nM. In assay [2], the Ratio worked out at 0.94.
`O=c1c2cnc3ccccc3c2[nH]n1-c1cccc(Cl)c1`: in assay [1], the IC50 was found to be 3.9 nM. Moreover, the Ratio in assay [2] is 1.7.
Compound `COc1ccc2c(c1)ncc1c(=O)n(-c3ccccc3)[nH]c12` displayed an IC50 in assay [1] of 2.1 nM. For the same compound, the Ratio in assay [2] was found to be 0.97.
In assay [1], `O=c1c2cnc3ccccc3c2[nH]n1-c1ccccc1Cl` returned an IC50 of 70 nM. The Ratio in assay [2] worked out at 1.
The like results for `O=c1c2cnc3ccc(Cl)cc3c2[nH]n1-c1ccccc1Cl` were, in that order, 8 nM and 1.34.
On the same counts, the results for `O=c1c2cnc3ccc(Cl)cc3c2[nH]n1-c1ccccc1` are 0.24 nM and 1.1.
As to `COc1ccccc1-n1[nH]c2c(cnc3ccccc32)c1=O`, the 50% inhibitory concentration (IC50) in assay [1] came out at 990 nM. This lies in the sub-micromolar range.
For the compound `O=C1C2C=Nc3ccccc3C2=NN1c1ccccc1` (stereo not drawn) [CGS-8216], the IC50 in assay [3] was determined as 0.13 nM. Further, the Ratio in assay [2] was determined as 0.99.

The term IC50 denotes the point on the concentration scale where inhibition reaches its midpoint.
